Source: ChEMBL document CHEMBL5325511, “Discovery of N-(4-(Aminomethyl)phenyl)-5-methylpyrimidin-2-amine Derivatives as Potent and Selective JAK2 Inhibitors” (ACS Med Chem Lett, 2023)
pIC50: −log10 of the molar value.

Tests used:
[1] = target: Tyrosine-protein kinase JAK2 (Mus musculus, UniProt Q62120, V617F); experiment: Inhibition of JAK2 V617F mutant in mouse BaF3 cells; format: cell-based
Summary of the method: (§1)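 Cell proliferation assay. IC50 is the concentration that inhibits proliferation by 50%, taken from dose–response curves. Mean ± SEM of at least three independent experiments.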

[2] = target: Tyrosine-protein kinase JAK2 (Homo sapiens, UniProt O60674, V617F); experiment: Inhibition of JAK2 V617F mutant in human SET2 cells; format: cell-based; summary of the method: as §1
[3] = target: T1, Tyrosine-protein kinase JAK2 (Homo sapiens, UniProt O60674); experiment: Inhibition of human JAK2 JH1 expressed in baculovirus infected Sf9 cells assessed as residual activity at 100 nM relative to control
[4] = target: T2, Receptor-type tyrosine-protein kinase FLT3 (Homo sapiens, UniProt P36888); experiment: Inhibition of FLT3 in human MOLM-13 cells; format: cell-based; summary of the method: as §1
T2 sequence (P36888 whole entry): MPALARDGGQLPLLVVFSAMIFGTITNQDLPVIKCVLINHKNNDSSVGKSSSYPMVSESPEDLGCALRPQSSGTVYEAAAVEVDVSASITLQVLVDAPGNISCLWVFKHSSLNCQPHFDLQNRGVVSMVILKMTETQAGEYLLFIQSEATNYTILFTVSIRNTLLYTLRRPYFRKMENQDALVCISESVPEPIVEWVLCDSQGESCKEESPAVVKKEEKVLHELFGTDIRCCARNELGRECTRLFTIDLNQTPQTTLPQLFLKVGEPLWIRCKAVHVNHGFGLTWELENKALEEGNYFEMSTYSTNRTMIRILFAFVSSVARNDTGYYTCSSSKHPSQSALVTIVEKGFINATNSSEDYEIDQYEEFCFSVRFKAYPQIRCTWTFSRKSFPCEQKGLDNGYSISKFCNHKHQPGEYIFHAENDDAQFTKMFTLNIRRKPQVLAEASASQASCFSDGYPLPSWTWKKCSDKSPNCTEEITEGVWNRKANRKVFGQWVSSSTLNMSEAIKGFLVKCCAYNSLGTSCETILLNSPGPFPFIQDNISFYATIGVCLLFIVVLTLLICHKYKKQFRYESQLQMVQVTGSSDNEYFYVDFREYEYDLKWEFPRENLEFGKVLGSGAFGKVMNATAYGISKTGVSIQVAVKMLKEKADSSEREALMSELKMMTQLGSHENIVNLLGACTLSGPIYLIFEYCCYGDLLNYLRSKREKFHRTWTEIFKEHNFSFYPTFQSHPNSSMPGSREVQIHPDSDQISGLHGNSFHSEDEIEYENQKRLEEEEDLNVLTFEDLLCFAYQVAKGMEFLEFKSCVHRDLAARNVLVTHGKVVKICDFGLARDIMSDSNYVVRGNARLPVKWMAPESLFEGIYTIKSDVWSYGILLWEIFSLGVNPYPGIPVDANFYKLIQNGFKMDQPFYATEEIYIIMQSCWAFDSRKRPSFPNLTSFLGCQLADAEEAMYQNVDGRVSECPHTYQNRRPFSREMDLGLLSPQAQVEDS

[5] = Metabolic stability in human liver microsomes assessed as half life; format: ADME, Microsome
[6] = target: Tyrosine-protein kinase JAK1 (Homo sapiens, UniProt P23458); experiment: Inhibition of JAK1 (unknown origin) in presence of Mg/ATP mixture by [gamma p33]-ATP based radiometric assay
Summary of the method: (§2)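 IC50 values determined by Eurofins Discovery.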

[7] = AUC(0 to t) in Sprague-Dawley rat at 5 mg/kg, po measured upto 24 hrs by LC-MS/MS analysis; format: ADME, organism-based; set-up: time < 24 hrs, dose 5 mg/kg, route po; conditions: in vivo
Summary of the method: (§3)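 Sprague–Dawley rats, n = 5, dosed at 5 mg/kg as a solution in 2% ethanol and 1% Tween 80, pH 5.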

[8] = target: T1, Tyrosine-protein kinase JAK2; experiment: Inhibition of JAK2 (unknown origin) in presence of Mg/ATP mixture by [gamma p33]-ATP based radiometric assay; summary of the method: as §2
[9] = Selectivity ratio of IC50 for FLT3 (unknown origin) to IC50 for JAK2 (unknown origin)
[10] = Half life in Sprague-Dawley rat at 5 mg/kg, po measured upto 24 hrs by LC-MS/MS analysis; format: ADME, organism-based; conditions: in vivo, po, 5 mg/kg, 24 h; summary of the method: as §3
[11] = Oral bioavailability in Sprague-Dawley rat at 5 mg/kg measured upto 24 hrs by LC-MS/MS analysis; format: ADME, organism-based; conditions: in vivo
Summary of the method: (§4)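 Sprague–Dawley rats, n = 5 per group, dosed at 5 mg/kg as a solution in 2% ethanol and 1% Tween 80, pH 5.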

[12] = Cmax in Sprague-Dawley rat at 5 mg/kg, po measured upto 24 hrs by LC-MS/MS analysis; format: ADME, organism-based; set-up: dose 5 mg/kg, time < 24 hrs, route po; conditions: in vivo, 24 h; summary of the method: as §3
[13] = target: Non-receptor tyrosine-protein kinase TYK2 (Homo sapiens, UniProt P29597); experiment: Inhibition of TYK2 (unknown origin) in presence of Mg/ATP mixture by [gamma p33]-ATP based radiometric assay
[14] = Tmax in Sprague-Dawley rat at 5 mg/kg, po measured upto 24 hrs by LC-MS/MS analysis; format: ADME, organism-based; conditions: in vivo, po, 5 mg/kg, 24 h; summary of the method: as §4
[15] = Selectivity ratio of IC50 for JAK3 (unknown origin) to IC50 for JAK2 (unknown origin)
[16] = Selectivity ratio of IC50 for TYK2 (unknown origin) to IC50 for JAK2 (unknown origin)
[17] = Clearance in Sprague-Dawley rat at 5 mg/kg, po measured upto 24 hrs by LC-MS/MS analysis; format: ADME, organism-based; conditions: in vivo; summary of the method: as §3
[18] = target: T2, Receptor-type tyrosine-protein kinase FLT3; experiment: Inhibition of FLT3 (unknown origin) in presence of Mg/ATP mixture by [gamma p33]-ATP based radiometric assay; summary of the method: as §2
[19] = target: T3, Tyrosine-protein kinase JAK3 (Homo sapiens, UniProt P52333); experiment: Inhibition of JAK3 (unknown origin) in presence of Mg/ATP mixture by [gamma p33]-ATP based radiometric assay
T3 sequence (P52333 whole entry): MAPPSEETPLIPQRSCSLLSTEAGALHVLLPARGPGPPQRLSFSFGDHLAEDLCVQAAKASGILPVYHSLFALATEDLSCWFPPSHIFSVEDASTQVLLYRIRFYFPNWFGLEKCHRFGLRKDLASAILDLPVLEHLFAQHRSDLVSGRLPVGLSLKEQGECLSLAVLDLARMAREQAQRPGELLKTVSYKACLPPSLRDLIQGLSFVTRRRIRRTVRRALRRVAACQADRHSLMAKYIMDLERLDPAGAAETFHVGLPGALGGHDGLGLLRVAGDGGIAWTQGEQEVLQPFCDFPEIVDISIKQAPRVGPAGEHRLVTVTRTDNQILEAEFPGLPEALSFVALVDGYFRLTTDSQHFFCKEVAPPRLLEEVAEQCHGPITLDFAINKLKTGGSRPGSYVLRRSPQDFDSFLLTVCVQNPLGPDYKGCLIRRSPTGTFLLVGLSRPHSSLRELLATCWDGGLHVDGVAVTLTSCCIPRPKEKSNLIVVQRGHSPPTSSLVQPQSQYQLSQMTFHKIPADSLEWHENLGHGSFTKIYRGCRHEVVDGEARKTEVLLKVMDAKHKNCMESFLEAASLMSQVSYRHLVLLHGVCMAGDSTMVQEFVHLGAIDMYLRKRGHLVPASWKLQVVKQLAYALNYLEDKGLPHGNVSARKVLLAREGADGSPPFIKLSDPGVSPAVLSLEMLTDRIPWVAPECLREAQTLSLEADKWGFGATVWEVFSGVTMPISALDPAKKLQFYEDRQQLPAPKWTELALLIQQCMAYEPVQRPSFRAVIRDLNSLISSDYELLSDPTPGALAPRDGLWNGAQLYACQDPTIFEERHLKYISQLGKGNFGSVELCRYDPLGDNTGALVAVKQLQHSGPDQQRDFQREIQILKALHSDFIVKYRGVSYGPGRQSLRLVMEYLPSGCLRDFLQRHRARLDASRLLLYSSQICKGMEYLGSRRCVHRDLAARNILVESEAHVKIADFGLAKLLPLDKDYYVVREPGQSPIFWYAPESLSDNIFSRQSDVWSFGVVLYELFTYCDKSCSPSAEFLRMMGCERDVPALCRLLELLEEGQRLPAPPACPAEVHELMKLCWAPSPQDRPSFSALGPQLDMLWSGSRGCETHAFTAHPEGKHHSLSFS

T1 sequence (O60674 whole entry): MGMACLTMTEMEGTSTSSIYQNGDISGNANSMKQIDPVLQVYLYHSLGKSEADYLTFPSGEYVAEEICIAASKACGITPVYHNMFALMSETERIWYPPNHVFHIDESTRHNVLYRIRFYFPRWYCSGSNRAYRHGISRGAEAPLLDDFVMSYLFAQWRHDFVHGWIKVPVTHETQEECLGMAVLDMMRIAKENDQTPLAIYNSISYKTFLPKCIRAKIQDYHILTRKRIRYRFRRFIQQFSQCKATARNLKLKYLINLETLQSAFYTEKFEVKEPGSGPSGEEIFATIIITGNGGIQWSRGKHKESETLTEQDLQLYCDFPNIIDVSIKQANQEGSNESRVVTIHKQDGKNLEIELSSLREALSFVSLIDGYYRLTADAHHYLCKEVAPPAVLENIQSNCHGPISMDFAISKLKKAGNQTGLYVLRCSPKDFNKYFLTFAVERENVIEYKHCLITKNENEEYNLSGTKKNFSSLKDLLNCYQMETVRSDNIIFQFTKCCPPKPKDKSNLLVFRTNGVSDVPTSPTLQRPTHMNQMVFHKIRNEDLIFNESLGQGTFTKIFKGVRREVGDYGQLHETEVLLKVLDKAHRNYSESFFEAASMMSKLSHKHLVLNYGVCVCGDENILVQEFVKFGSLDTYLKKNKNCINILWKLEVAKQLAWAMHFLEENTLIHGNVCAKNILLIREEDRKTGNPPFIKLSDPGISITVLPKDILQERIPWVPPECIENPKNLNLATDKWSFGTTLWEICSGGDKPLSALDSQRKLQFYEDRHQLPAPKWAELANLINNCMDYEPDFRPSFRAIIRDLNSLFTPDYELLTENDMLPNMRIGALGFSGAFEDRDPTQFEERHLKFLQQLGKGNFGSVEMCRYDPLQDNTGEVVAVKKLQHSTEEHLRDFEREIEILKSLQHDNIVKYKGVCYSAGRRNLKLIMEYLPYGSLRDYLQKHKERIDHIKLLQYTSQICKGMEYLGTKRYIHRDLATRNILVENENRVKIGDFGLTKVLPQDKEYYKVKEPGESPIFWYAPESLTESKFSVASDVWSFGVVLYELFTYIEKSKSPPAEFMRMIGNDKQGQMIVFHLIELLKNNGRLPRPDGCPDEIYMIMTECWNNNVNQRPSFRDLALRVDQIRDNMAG
Tyrosine-protein kinase JAK2 (Mus musculus, UniProt Q62120, V617F), sequence (Q62120 as listed by the source V617F): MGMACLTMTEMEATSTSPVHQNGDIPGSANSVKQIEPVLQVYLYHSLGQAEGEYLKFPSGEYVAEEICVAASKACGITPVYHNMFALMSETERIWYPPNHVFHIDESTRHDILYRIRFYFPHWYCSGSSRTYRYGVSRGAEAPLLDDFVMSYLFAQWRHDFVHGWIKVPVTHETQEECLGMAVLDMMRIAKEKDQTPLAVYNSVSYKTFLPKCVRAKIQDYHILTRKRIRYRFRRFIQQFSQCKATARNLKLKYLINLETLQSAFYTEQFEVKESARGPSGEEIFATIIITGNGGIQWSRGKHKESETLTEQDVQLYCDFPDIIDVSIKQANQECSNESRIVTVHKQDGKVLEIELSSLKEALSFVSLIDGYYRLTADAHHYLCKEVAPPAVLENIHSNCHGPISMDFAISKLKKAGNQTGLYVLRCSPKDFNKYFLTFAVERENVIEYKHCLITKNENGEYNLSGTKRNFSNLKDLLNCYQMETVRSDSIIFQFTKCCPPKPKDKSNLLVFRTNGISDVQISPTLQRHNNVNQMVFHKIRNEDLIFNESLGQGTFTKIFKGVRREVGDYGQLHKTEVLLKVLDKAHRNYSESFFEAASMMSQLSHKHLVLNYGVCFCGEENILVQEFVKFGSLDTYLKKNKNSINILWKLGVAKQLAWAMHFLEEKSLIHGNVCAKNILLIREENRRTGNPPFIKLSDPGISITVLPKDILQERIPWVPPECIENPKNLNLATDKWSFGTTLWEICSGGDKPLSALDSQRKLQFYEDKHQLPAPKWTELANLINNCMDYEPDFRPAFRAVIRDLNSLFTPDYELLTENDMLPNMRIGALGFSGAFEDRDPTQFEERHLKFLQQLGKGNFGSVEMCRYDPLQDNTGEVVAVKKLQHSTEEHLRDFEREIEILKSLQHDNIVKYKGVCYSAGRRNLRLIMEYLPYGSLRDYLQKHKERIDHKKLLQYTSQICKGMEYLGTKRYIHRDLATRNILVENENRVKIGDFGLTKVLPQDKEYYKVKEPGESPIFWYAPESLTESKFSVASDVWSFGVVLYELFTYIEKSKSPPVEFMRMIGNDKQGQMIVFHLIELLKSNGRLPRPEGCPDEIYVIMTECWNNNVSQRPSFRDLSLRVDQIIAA
Tyrosine-protein kinase JAK2 (Homo sapiens, UniProt O60674, V617F), sequence (O60674 whole entry V617F): as the sequence (O60674 whole entry) above, with V617F counted along it
Tyrosine-protein kinase JAK1, sequence (P23458 whole entry): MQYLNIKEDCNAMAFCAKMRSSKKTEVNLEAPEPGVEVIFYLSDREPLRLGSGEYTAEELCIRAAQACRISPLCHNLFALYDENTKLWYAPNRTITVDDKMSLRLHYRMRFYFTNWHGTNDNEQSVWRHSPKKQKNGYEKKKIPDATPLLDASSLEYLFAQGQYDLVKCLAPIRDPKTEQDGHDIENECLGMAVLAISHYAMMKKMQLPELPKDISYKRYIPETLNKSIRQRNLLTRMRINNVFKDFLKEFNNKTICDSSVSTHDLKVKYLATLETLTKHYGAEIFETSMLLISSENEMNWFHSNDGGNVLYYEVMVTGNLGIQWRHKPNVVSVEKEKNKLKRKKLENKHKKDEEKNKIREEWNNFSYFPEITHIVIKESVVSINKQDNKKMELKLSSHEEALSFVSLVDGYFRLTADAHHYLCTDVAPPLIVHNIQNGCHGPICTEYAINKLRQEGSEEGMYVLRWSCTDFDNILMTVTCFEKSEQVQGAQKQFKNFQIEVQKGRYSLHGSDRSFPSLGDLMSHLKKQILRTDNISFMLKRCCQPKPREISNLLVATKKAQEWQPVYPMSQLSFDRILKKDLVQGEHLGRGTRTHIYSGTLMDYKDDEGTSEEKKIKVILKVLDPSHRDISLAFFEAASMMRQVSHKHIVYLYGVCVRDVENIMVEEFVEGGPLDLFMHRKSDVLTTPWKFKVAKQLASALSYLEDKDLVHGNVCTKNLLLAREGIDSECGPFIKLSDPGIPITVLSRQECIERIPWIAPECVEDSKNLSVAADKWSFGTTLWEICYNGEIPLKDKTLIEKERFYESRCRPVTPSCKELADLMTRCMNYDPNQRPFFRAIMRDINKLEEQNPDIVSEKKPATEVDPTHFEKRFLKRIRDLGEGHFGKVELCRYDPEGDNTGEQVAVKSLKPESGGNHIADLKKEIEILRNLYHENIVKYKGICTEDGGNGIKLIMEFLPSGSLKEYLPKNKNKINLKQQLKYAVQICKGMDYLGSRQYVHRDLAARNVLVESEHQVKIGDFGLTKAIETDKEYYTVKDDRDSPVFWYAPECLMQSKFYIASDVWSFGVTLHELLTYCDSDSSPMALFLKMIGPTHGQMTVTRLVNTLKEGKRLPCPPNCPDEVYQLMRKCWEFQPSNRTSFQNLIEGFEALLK
Non-receptor tyrosine-protein kinase TYK2, sequence (P29597 whole entry): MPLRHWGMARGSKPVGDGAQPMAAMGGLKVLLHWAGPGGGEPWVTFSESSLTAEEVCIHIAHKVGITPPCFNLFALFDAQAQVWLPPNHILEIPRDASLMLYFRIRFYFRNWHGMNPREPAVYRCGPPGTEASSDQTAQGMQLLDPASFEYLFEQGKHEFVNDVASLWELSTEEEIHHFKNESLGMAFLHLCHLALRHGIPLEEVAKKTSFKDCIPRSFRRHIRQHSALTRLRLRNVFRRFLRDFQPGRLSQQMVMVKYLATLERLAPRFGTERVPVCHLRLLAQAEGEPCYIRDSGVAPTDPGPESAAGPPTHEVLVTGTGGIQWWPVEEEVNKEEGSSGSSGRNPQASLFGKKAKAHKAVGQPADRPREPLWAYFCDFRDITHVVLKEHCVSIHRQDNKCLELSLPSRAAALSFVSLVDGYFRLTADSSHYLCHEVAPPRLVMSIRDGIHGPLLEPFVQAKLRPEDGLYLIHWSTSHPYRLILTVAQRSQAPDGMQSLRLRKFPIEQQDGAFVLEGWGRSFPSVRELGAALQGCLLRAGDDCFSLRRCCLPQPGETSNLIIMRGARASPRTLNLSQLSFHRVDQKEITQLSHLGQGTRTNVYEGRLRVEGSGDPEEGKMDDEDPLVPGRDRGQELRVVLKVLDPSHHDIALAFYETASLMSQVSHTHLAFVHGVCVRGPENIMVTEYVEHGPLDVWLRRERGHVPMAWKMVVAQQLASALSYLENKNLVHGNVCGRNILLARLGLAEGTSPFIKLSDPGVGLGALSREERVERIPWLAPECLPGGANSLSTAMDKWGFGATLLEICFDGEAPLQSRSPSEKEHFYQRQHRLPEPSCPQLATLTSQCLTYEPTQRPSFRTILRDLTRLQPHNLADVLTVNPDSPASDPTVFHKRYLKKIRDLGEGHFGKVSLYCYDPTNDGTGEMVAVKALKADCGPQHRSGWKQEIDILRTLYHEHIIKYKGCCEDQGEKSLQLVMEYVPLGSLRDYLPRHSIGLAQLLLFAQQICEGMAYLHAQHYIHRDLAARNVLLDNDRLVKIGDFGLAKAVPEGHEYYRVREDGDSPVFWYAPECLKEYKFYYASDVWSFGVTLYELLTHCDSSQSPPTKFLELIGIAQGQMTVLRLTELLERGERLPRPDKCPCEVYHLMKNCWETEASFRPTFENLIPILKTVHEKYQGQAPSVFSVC

| Compound | pIC50 [1] | pIC50 [2] | Activity [3] | pIC50 [4] | half-life [5] | pIC50 [6] | AUCt [7] | pIC50 [8] | Ratio IC50 [9] | t1/2 [10] | bioavailability [11] | Cmax [12] | pIC50 [13] | Tmax [14] | Ratio IC50 [15] | Ratio IC50 [16] | CL [17] | pIC50 [18] | pIC50 [19] |
| --- | --- | --- | --- | --- | --- | --- | --- | --- | --- | --- | --- | --- | --- | --- | --- | --- | --- | --- | --- |
| Cc1cnc(Nc2ccc(CCNC(=O)/C=C/C(=O)c3ccccc3)cc2)nc1-c1cnn(C(C)C)c1 | 6.75 | 6.55 | 34% | 6.05 | 34.2 min | – | – | – | – | – | – | – | – | – | – | – | – | – | – |
| Cc1cnc(Nc2ccc(CCNC(=O)CCCN(C)C)cc2)nc1-c1cnn(C(C)C)c1 | 5.48 | 5.28 | 77% | < 5.00 | 60.3 min | – | – | – | – | – | – | – | – | – | – | – | – | – | – |
| Cc1cnc(Nc2ccc(CNS(=O)(=O)C3CC3)cc2)nc1-c1cnn(C(C)C)c1 | 7.27 | 6.96 | 1% | 5.90 | > 120 min | 6.75 | 2011.6 ng·h/mL | 8.30 | 59.4 | 210 min | 40.5% | 89.3 ng/mL | 6.69 | 96 min | 53 | 40.8 | 355 mL/min/kg | 6.53 | 6.58 |
| Cc1cnc(Nc2ccc(CNC(=O)CCCl)cc2)nc1-c1cnn(C(C)C)c1 | 6.41 | 6.01 | 45% | 5.25 | 44.5 min | – | – | – | – | – | – | – | – | – | – | – | – | – | – |
| Cc1cnc(Nc2ccc(CNC(=O)CCl)cc2)nc1-c1cnn(C(C)C)c1 | 7.01 | 6.82 | 6% | 6.02 | 43.2 min | 7.14 | – | 8.52 | 68.7 | – | – | – | 7.48 | – | 55.3 | 10 | – | 6.69 | 6.78 |
| Cc1cnc(Nc2ccc(CCNC(=O)CCl)cc2)nc1-c1cnn(C(C)C)c1 | 6.43 | 5.81 | 48% | 5.78 | 29.6 min | – | – | – | – | – | – | – | – | – | – | – | – | – | – |
| CCCS(=O)(=O)NCc1ccc(Nc2ncc(C)c(-c3cnn(C(C)C)c3)n2)cc1 | 7.00 | 6.97 | 10% | 6.05 | > 120 min | – | – | – | – | – | – | – | – | – | – | – | – | – | – |
| Cc1cnc(Nc2ccc(CCNC(=O)CCCl)cc2)nc1-c1cnn(C(C)C)c1 | 5.66 | 5.25 | 67% | < 5.00 | 40.3 min | – | – | – | – | – | – | – | – | – | – | – | – | – | – |
